Test results taken from the M2OR odorant receptor database.

biological target: T1, OR5K1 (Homo sapiens) (UniProt Q8NHB7); settings: stereoisomer not certain
T1 sequence (whole entry): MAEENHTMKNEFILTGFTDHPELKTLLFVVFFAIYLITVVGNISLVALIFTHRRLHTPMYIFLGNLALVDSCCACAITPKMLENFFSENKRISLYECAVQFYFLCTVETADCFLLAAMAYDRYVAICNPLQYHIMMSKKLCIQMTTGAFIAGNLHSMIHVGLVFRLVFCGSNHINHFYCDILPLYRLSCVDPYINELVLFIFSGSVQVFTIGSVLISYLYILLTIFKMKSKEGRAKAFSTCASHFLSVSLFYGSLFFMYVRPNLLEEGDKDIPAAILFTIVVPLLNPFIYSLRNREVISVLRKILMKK
Method in brief: (§1)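 Transient luciferase assays in mammalian cell lines were common, though methods varied by source. The values come from published papers and their supplementary material, with extra details from the original authors when needed. Responsive refers to a measured signal the original authors judged statistically different from baseline, and non-responsive (inactive) to the remainder.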

Odorant receptor agonist call, active:
Cc1cnccn1
CC(=O)c1nccnc1C
CCC(C)c1nccnc1OC (configuration not stated)
Cc1cnc(C)cn1
COc1cnccn1
CC(=O)c1cnccn1
CCc1nccnc1C
CCc1nccnc1OC
COc1nccnc1C(C)C
Cc1cncc(C)n1
CCc1ncc(C)nc1CC
CCc1nccnc1C(C)=O
COc1nccnc1CC(C)C
C=Cc1cnccn1
CC1CCc2nccnc21 (configuration not stated)
Cc1nccnc1C
CCc1nccnc1CC

Odorant receptor agonist call, inactive:
CCC(=O)O
CCCC(S)CCO (configuration not stated)
CCCC(=O)OCC
CC=CC(=O)C(C)CC (configuration not stated)
OCC=Cc1ccccc1
CCCCCCCC(=O)OCC
CC1=CCC2CC1C2(C)C (configuration not stated)
CCC(C)CO (configuration not stated)
COCCC(C)(C)S
CSC
CSCCC=O
CCCC(=O)C(C)CC (configuration not stated)
CCc1ccc(O)cc1
CCCCCCCC(=O)[O-].[H+]
CCCCCCC=CC=O
CC(C)CCCCCCCCCCC=O
Cc1ccc(O)cc1
CCOC(=O)C(C)CC (configuration not stated)
CC(C)CCO
CCCCCCCCC1CCC(=O)O1 (configuration not stated)
CC(C)=CCCC(C)=CCO
OCCc1ccccc1
C=C1CCC2CC1C2(C)C (configuration not stated)

biological target: T2, OR5K2 (Homo sapiens) (UniProt Q8NHB8); settings: stereoisomer not certain
T2 sequence (whole entry): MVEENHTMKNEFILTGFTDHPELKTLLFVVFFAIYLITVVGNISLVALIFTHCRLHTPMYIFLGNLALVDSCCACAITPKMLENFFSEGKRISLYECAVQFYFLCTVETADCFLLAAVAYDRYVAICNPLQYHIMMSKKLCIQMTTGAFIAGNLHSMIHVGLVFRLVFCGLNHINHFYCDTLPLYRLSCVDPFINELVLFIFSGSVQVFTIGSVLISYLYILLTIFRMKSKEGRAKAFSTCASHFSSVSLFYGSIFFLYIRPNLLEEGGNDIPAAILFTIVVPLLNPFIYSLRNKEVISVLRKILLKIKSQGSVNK
Method in brief: as §1

Odorant receptor agonist call, inactive:
Cc1cnccn1
CC(=O)c1nccnc1C
CCC(C)c1nccnc1OC (configuration not stated)
Cc1cnc(C)cn1
COc1cnccn1
CC(=O)c1cnccn1
CCc1nccnc1C
CCc1nccnc1OC
COc1nccnc1C(C)C
Cc1cncc(C)n1
CCc1ncc(C)nc1CC
CCc1nccnc1C(C)=O
COc1nccnc1CC(C)C
C=Cc1cnccn1
CC1CCc2nccnc21 (configuration not stated)
Cc1nccnc1C
CCc1nccnc1CC
